Data set [1] concerns Mus musculus. Nature of the data set: Reduction in PTEN mRNA expression in ip dosed BALB/c mouse liver administered twice a week for 3 weeks measured after 72 hrs of last dose by RT-PCR analysis. Type of data set: functional. In short, it runs like this: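 Male Balb/c mice, 6-week-old, ASO in PBS ip twice weekly for 3 weeks, four dose levels. Killed 72 h after last dose. Liver homogenized in guanidine isothiocyanate buffer, RNA column-purified. PTEN RNA by fluorescence qRT-PCR, normalized to cyclophilin A. Errors are SD.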

A short description of data set [2]: Reduction in PTEN mRNA expression in mouse bEND.3 cells after 24 hrs by qRT-PCR analysis. The following applies: for IC50: BEND3, 24 h. Type of data set: functional, cell-based. Put shortly:
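bEnd.3 cells in DMEM/10% FBS, seeded at 1 × 10^4 cells/well the day before. Transfected 4 h at 37 °C with Lipofectin 3 μg/mL in OptiMEM, eight 1:2 dilutions (40 nM to 312.5 pM), then refed with complete medium for 24 h. PTEN RNA by qRT-PCR, normalized to cyclophilin A, as % untreated control. Triplicate plates. IC50 from sigmoidal fit, top 100%, bottom 0%.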
For orientation: Quantitative PCR measures a nucleic acid by following its amplification.

Data set [3] relates to Mus musculus. Nature of the data set: Toxicity in BALB/c mouse assessed as effect on kidney weight at 0.7 to 23 mg/kg, ip administered twice a week for 3 weeks measured after 72 hrs of last dose. It counts as organism-based. Details: dose 0.7-23 mg/kg, route intraperitoneal. The note with it: in vivo. Put shortly: (§1)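 Male Balb/c mice, ip ASO in PBS twice weekly for 3 weeks at four dose levels. Body weight recorded before each dose. Killed 3 days after last dose. Organ weights normalized to body weight, expressed relative to the saline-treated group.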

The subject of data set [4] is Mus musculus. Nature of the data set: Toxicity in BALB/c mouse assessed as effect on body weight at 0.7 to 23 mg/kg, ip administered twice a week for 3 weeks measured after 72 hrs of last dose. Type of data set: organism-based. Details: dose 0.7-23 mg/kg, route intraperitoneal. The note with it: in vivo. Put shortly:
as §1

The subject of data set [5] is Mus musculus. The data set is described as follows: Toxicity in BALB/c mouse assessed as effect on liver weight at 0.7 to 23 mg/kg, ip administered twice a week for 3 weeks measured after 72 hrs of last dose. More on the design: dose 0.7-23 mg/kg, route intraperitoneal. It counts as organism-based. The note with it: in vivo. In short, it runs like this: as §1
Data set [6] has as its system Mus musculus. Nature of the data set: Hepatotoxicity in BALB/c mouse assessed as liver ALT level at 0.7 to 23 mg/kg, ip administered twice a week for 3 weeks measured after 72 hrs of last dose. It counts as toxicity, organism-based. More on the design: dose 0.7-23 mg/kg, route intraperitoneal. The note with it: in vivo. In short, it runs like this:
(§2)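 Male 6-week-old Balb/c mice dosed ip in PBS twice weekly for 3 weeks: 0.7–23 mg/kg (four levels) or 0.5–14.6/14.8 mg/kg. Killed 72 h after final dose. Plasma from cardiac-puncture blood, ALT on clinical bioanalyzer. Errors are SD.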

For the next data set, the system named is Nucleic Acid. Nature of the data set: Binding affinity to mouse PTEN mRNA assessed as melting temperature at 4 uM by thermal denaturation assay. Type of data set: nucleic-acid assay. Put shortly:
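Duplex with complementary length-matched RNA; UV absorbance versus temperature curves in 100 mM Na+, 10 mM phosphate, 0.1 mM EDTA, 4 μM each strand. Tm is the average of two experiments.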

Data set [7] relates to Mus musculus. Nature of the data set: Toxicity in BALB/c mouse assessed as effect on body weight at 0.5 to 14.8 mg/kg, ip administered twice a week for 3 weeks measured after 72 hrs of last dose. It counts as organism-based. Details: dose 0.5-14.8 mg/kg, route intraperitoneal. The following applies: in vivo. Put shortly: as §1
Data set [8] has as its system Mus musculus. The data set is described as follows: Hepatotoxicity in BALB/c mouse assessed as liver ALT level at 0.5 to 14.8 mg/kg, ip administered twice a week for 3 weeks measured after 72 hrs of last dose. Type of data set: toxicity, organism-based. The following applies: in vivo. Details: dose 0.5-14.8 mg/kg, route intraperitoneal. In short, it runs like this: as §2

Data set [9] relates to Mus musculus. The data set is described as follows: Toxicity in BALB/c mouse assessed as effect on kidney weight at 0.5 to 14.8 mg/kg, ip administered twice a week for 3 weeks measured after 72 hrs of last dose. Type of data set: organism-based. More on the design: dose 0.5-14.8 mg/kg, route intraperitoneal. The note with it: in vivo. In short, it runs like this: as §1
The subject of data set [10] is Mus musculus. Nature of the data set: Toxicity in BALB/c mouse assessed as increase in spleen weight at 0.5 to 14.8 mg/kg, ip administered twice a week for 3 weeks measured after 72 hrs of last dose. The following applies: in vivo. More on the design: dose 0.5-14.8 mg/kg, route intraperitoneal. It counts as organism-based. In short, it runs like this: as §1
Data set [11] concerns Mus musculus. The data set is described as follows: Toxicity in BALB/c mouse assessed as effect on liver weight at 0.5 to 14.8 mg/kg, ip administered twice a week for 3 weeks measured after 72 hrs of last dose. Type of data set: organism-based. Details: dose 0.5-14.8 mg/kg, route intraperitoneal. The note with it: in vivo. Put shortly: as §1

As a reminder, the ED50 is the dose at which the effect has come halfway, by size or by number of responders. The term IC50 denotes the point on the concentration scale where inhibition reaches its midpoint. Usually Tm stands for the temperature at the midpoint of the melting transition.

`COCCO[C@@H]1[C@H](OP(O)(=S)OC[C@H]2O[C@@H](n3cc(C)c(=O)[nH]c3=O)C[C@@H]2OP(O)(=S)OC[C@H]2O[C@@H](n3cnc4c(=O)[nH]c(N)nc43)[C@H](OCCOC)[C@@H]2OP(O)(=S)OC[C@H]2O[C@@H](n3cc(C)c(N)nc3=O)[C@H](OCCOC)[C@@H]2OP(O)(=S)OC[C@H]2O[C@@H](n3cc(C)c(=O)[nH]c3=O)C[C@@H]2OP(O)(=S)OC[C@H]2O[C@@H](n3cnc4c(N)ncnc43)[C@H](O)[C@@H]2OP(O)(=S)OC[C@H]2O[C@@H](n3cnc4c(=O)[nH]c(N)nc43)[C@H](O)[C@@H]2OP(O)(=S)OC[C@H]2O[C@@H](n3cc(C)c(N)nc3=O)C[C@@H]2OP(O)(=S)OC[C@H]2O[C@@H](n3cc(C)c(N)nc3=O)C[C@@H]2OP(O)(=S)OC[C@H]2O[C@@H](n3cc(C)c(=O)[nH]c3=O)C[C@@H]2OP(O)(=S)OC[C@H]2O[C@@H](n3cc(C)c(N)nc3=O)C[C@@H]2OP(O)(=S)OC[C@H]2O[C@@H](n3cc(C)c(=O)[nH]c3=O)C[C@@H]2OP(O)(=S)OC[C@H]2O[C@@H](n3cnc4c(=O)[nH]c(N)nc43)[C@H](O)[C@@H]2OP(O)(=S)OC[C@H]2O[C@@H](n3cnc4c(=O)[nH]c(N)nc43)[C@H](O)[C@@H]2OP(O)(=S)OC[C@H]2O[C@@H](n3cnc4c(N)ncnc43)[C@H](O)[C@@H]2OP(O)(=S)OC[C@H]2O[C@@H](n3cc(C)c(=O)[nH]c3=O)C[C@@H]2OP(O)(=S)OC[C@H]2O[C@@H](n3cc(C)c(=O)[nH]c3=O)C[C@@H]2OP(O)(=S)OC[C@H]2O[C@@H](n3cc(C)c(=O)[nH]c3=O)C[C@@H]2OP(O)(=S)OC[C@H]2O[C@@H](n3cnc4c(=O)[nH]c(N)nc43)[C@H](OCCOC)[C@@H]2OP(O)(=S)OC[C@H]2O[C@@H](n3cnc4c(N)ncnc43)[C@H](OCCOC)[C@@H]2O)[C@@H](CO)O[C@H]1n1cc(C)c(N)nc1=O` (stereo partly drawn) gave an ED50 in the data set with Mus musculus [1] of 10 mg/kg. Further, the Activity entry in data set [2] was “Dose-dependent effect”; with Mus musculus [3], “Non-toxic”; in the data set on Mus musculus [4] it was “Non-toxic”; in the data set on Mus musculus [5] it was “Non-toxic”; in the data set on Mus musculus [6], “Non-toxic”. Further, inhibition in [2] was half-maximal at 1 nM (IC50). In addition, the Tm with Nucleic Acid was 67.9 °C.

On to `CON1C[C@@]2(COP(O)(=S)O[C@H]3[C@H]4ON(OC)C[C@@]3(COP(O)(=S)O[C@H]3[C@@H](O)[C@H](n5ccc(N)nc5=O)O[C@@H]3COP(O)(=S)O[C@H]3[C@@H](O)[C@H](n5cnc6c(=O)[nH]c(N)nc65)O[C@@H]3COP(O)(=S)O[C@H]3[C@@H](O)[C@H](n5cnc6c(=O)[nH]c(N)nc65)O[C@@H]3COP(O)(=S)O[C@H]3C[C@H](n5cc(C)c(=O)[nH]c5=O)O[C@@H]3COP(O)(=S)O[C@H]3[C@@H](O)[C@H](n5ccc(N)nc5=O)O[C@@H]3COP(O)(=S)O[C@H]3[C@@H](O)[C@H](n5cnc6c(N)ncnc65)O[C@@H]3COP(O)(=S)O[C@H]3[C@@H](O)[C@H](n5ccc(N)nc5=O)O[C@@H]3COP(O)(=S)O[C@H]3[C@@H](O)[C@H](n5cnc6c(=O)[nH]c(N)nc65)O[C@@H]3COP(O)(=S)O[C@H]3[C@@H](O)[C@H](n5cnc6c(N)ncnc65)O[C@@H]3COP(O)(=S)O[C@H]3C[C@H](n5cc(C)c(=O)[nH]c5=O)O[C@@H]3COP(O)(=S)O[C@H]3[C@H]5ON(OC)C[C@@]3(COP(O)(=S)O[C@H]3[C@H]6ON(OC)C[C@@]3(CO)O[C@H]6n3cc(C)c(N)nc3=O)O[C@H]5n3cc(C)c(=O)[nH]c3=O)O[C@H]4n3cc(C)c(N)nc3=O)O[C@@H](n3cc(C)c(=O)[nH]c3=O)[C@H](O1)[C@@H]2O` (stereo partly drawn), for which the Activity result in the data set on Mus musculus [1] is “Dose-dependent effect”; with Mus musculus [7], “Non-toxic”; in data set [2] it was “Dose-dependent effect”; in the data set with Mus musculus [8] it was “Non-toxic”; with Mus musculus [9], “Non-toxic”; in the data set with Mus musculus [10] it was “Toxic”. In addition, in the data set with Mus musculus [11], the Activity entry is given as “Non-toxic”. Further, in the data set with Mus musculus [1], the 50% effect level (ED50) was put at a dose of 8 mg/kg. Moreover, the IC50 in data set [2] came out at 3.1 nM. Further, the Tm with Nucleic Acid stood at 57.7 °C.

(Values after ChEMBL document CHEMBL1156266, “Antisense oligonucleotides containing conformationally constrained 2',4'-(N-methoxy)aminomethylene and 2',4'-aminooxymethylene and 2'-O,4'-C-aminomethylene bridged nucleoside analogues show improved potency in animal models” (J Med Chem, 2010).)
